# ABHD4 inh: ABHD4 (mouse) inhibition, primary FP screen; hit rate 0.54% among 370,000; purified mABHD4, FP-Rh probe fluorescence polarization; inhibition, % at 8.92 µM; Q8VD66; AID 720543;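 active = inhibition exceeding the mean over every tested compound plus 3 SD, cut at about 30% in these data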;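 also: 0% = plate median of compound wells and 100% = S159A mutant with DMSO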
#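 assay system = mABHD4 protein | compound dosing = single nominal dose of 8.92 µM, 0.89% DMSO final | read-out basis = percent inhibition of probe binding, normalized to plate controls | schedule = Enzyme–compound pre-incubation 45 min, then probe 60 min, both 25 °C | detection = fluorescence polarization, excitation 525 nm, emission 598 nm, BODIPY TMR filters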
# TCR CD3 inh: human TCR-CD3 binding inhibition | hit rate 0.37% among 360,000 | TAMRA-labeled TCR probe fluorescence, biochemical | inhibition, % at 9.4 µM; in the data active = inhibition above about 19%;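 also: recombinant mutant TCR 2C K166C tagged with TAMRA read by polarization; 0% = receptor in buffer alone and 100% = receptor with positive control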
# SIAE inh: inhibitors of human sialic acid acetylesterase SIAE. AID 1053197. inhibition, % at 9.66 µM. SIAE FP-Rh probe binding, fluorescence polarization. hit rate 0.69% among 370,000. Q9HAT2;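 active = inhibition above a cutoff: mean of compounds within the control limits plus 3 SD of those, cut at about 17% in these data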;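 also: 0% = plate median of compound wells and 100% = probe without SIAE protein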
# HTRA1 inhibitor: blocks human HTRA1 serine peptidase | Q92743 | recombinant HTRA1, FP-rhodamine activity-based probe, fluorescence polarization | inhibition, % at 5.96 µM | hit rate 0.5% among 340,000 | AID 504803; in the data active = inhibition above about 36%;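 also: 0% = enzyme with DMSO and 100% = wells lacking enzyme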
# Target sequence (Q92743 whole entry, looked up): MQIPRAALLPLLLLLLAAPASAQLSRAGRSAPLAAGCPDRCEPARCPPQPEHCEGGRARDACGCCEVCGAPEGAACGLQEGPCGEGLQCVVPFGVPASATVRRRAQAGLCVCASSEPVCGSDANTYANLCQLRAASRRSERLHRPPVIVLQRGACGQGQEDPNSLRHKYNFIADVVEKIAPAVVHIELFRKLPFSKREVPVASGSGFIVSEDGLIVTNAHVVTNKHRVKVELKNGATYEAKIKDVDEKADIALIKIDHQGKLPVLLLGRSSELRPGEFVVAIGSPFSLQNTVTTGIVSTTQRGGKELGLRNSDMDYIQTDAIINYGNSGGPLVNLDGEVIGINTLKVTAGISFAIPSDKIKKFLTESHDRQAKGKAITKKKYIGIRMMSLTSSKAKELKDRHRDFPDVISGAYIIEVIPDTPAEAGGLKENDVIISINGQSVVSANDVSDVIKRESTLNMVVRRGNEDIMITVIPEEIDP
# DAGLB inhibitor: diacylglycerol lipase beta (human) inhibition. Q8NCG7. HEK293T DAGLB membrane lysate, EnzChek fluorogenic substrate. inhibition, % at 5.17 µM. hit rate 0.059% among 340,000. AID 504411; in the data active = inhibition above about 34%;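 also: 0% = enzyme with vehicle and 100% = wells lacking enzyme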
# SIAE confirm: confirmation of human SIAE inhibitors | shares compounds with SIAE inh | SIAE FP-Rh activity-based probe, fluorescence polarization | inhibition, % at 9.66 µM | hit rate 13% among 2,300 | AID 1117263;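 active = mean inhibition of the replicates above the hit cutoff set in the primary screen, cut at about 17% in these data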;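 also: 0% = SIAE with DMSO and probe and 100% = probe without SIAE; inhibitors lower polarization as more probe stays unbound to SIAE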
# Numbers without * were called inactive; x = no result given. Sampled rows, rich in hits. Any-hit rate of the full collection: about 1.5%.
SMILES,ABHD4 inh,TCR CD3 inh,SIAE inh,HTRA1 inhibitor,DAGLB inhibitor,SIAE confirm
C/C(=N\NC(=O)c1cc([N+](=O)[O-])cc([N+](=O)[O-])c1)c1ccco1,5,0,18*,3,-1,4
Cc1ccc(CNC(=O)[C@@H](Cc2ccccc2)NC(=O)[C@H]2O[C@@H](n3ccc(N)nc3=O)[C@H](O)[C@@H]2O)o1,-1,-2,18*,x,x,14
COc1cccc(NC(=O)Nc2nc(-c3ccc(OC)c(OC)c3)cs2)c1,8,2,34*,3,-1,-6
CN(C)Cc1c(O)ccc2c(=O)c(-c3ccc(Cl)cc3)coc12,2,10,-4,3,3,x
O=C(NC(=S)N(Cc1ccccc1)Cc1ccccc1)c1ccccc1F,2,-4,79*,-12,-6,-2
O=C(CSc1nncs1)Nc1ccc2[nH]c(=O)[nH]c2c1,0,8,17*,-1,1,2
O=C(/C=C/c1ccc(Br)cc1)c1ccc(NC2=NCCCS2)cc1,-8,2,40*,-42,7,8
COc1ccc(Cn2ccnc2CO)cc1[N+](=O)[O-],-2,4,19*,0,1,3
Cc1nc(N2CCN(c3ccccn3)CC2)c2c(C)c(C(=O)Nc3c(F)cc(F)cc3Br)sc2n1,-11,-1,-7,-36,-3,x
O=C(COc1ccc(Cl)cc1Cl)NC(=S)N1CCCc2ccccc21,9,-5,1,29,1,x
CN(Cc1ccco1)C(=O)[C@@H](Cc1ccccc1)NC(=O)[C@H]1O[C@@H](n2ccc(=O)[nH]c2=O)[C@H](O)[C@@H]1O,-7,-6,5,x,x,x
COC(=O)C1=C(C)N(Cc2cccc(C(F)(F)F)c2)C(=NCc2ccc(C(F)(F)F)cc2)NC1c1cccc(F)c1 (configuration not stated),21,-3,3,x,x,x
O=C1[C@@H](C2CC2)[C@@H]2c3ccccc3C=NN2[C@@H]2c3ccccc3C=NN12,-2,x,23*,x,x,-3
CC(=O)c1ccc(NC(=S)Nc2cccc3ccccc23)cc1,14,-6,32*,8,0,1
Cc1ccc2nc(CN(C)C(=O)[C@H]3O[C@@H](n4cnc(C(N)=O)n4)[C@H](O)[C@@H]3O)[nH]c2c1,4,2,6,x,x,x
CN1/C(=C\C(=O)Nc2ccc(Br)cc2)C(C)(C)c2ccccc21,-3,5,26*,-5,-5,6
CSCCC(NC(=O)COc1ccccc1)C(=O)N1CCN(c2ccccc2Cl)CC1 (configuration not stated),-4,5,-7,-9,-5,x
CCN=C1NC(c2ccccc2)C(C(=O)OC)=C(C)N1Cc1ccc(C(F)(F)F)cc1 (configuration not stated),1,2,5,x,x,x
c1ccc(Oc2ccc(-c3ccnc4nc(N5CCN(c6ccccc6)CC5)nn34)cc2)cc1,-9,-7,22*,-4,-2,4
Brc1ccc(-c2csc(Nc3nc(-c4ccc(Br)cc4)cs3)n2)cc1,7,-7,42*,-12,-2,11
Cc1cccc(N(CC(=O)N2CCCC2)S(=O)(=O)c2ccccc2)c1C,1,-12,22*,1,1,0
Cc1ccc(S(=O)(=O)N(C)C)cc1NC(=O)c1sccc1Cl,-2,0,17*,-1,1,-2
CC(C)C[C@H]1COc2cc(N3CCCC3)ccc2S(=O)(=O)N1,10,-1,9,x,x,x
COc1ccccc1OCCNC(=O)Nc1ccc(Br)cc1,0,-3,18*,-11,-8,1
Cc1c(/C=N/NC(=O)c2ccccc2O)c2ccccn2c1C(=O)c1ccc(F)cc1,6,2,37*,10,3,-2
SMILES,ABHD4 inh,TCR CD3 inh,SIAE inh,HTRA1 inhibitor,DAGLB inhibitor,SIAE confirm
Cc1ccc(NS(=O)(=O)c2cc([N+](=O)[O-])ccc2NNC(=S)Nc2cc(C)ccc2C)c(C)c1,-28,3,31*,36,33,1
O=C(N/N=C\c1ccccn1)c1cccc(C(=O)N/N=C\c2ccccn2)n1,-5,18,21*,-2,2,21*
c1cc2ccn(CC3CC3)c2cc1-c1ccc2ccn(CC3CC3)c2c1,28,x,-6,x,x,x
Cc1ccc(-c2csc(N/N=C/c3ccco3)n2)c(C)c1,11,6,19*,4,1,3
O=C(O)C1(c2ccccc2)CCN(S(=O)(=O)c2ccccc2)CC1,6,-4,-2,7,-1,x
CC1CCCCN1c1nc(-c2ccncc2)nc2ccccc12 (configuration not stated),-18,-1,-3,-22,-2,x
CC(C)(C)c1ccc(C(=O)NNc2ccc(F)cc2F)cc1,-14,-1,22*,-1,-3,-4
O=[N+]([O-])c1ccc2c(c1Nc1ccccc1Cl)=NC1(CCCCC1)N=2,2,1,1,x,x,x
COc1cc2[nH]c(=S)nc(NCCCOC(C)C)c2cc1OC,3,-1,24*,3,-1,-4
CCCCc1c(-c2ccccc2OC)ncn1Cc1cccc(OC)c1,2,3,20*,x,x,-4
COc1ccc(NC(=O)CSc2nnc3ccc(-c4cccnc4)nn23)cc1OC,-3,3,21*,0,-5,4
COc1ccccc1-c1cccc2[nH]c3c(c12)CCN1C(=O)[C@H]2[C@H](C)ON(C)[C@H]2C[C@@H]31,6,1,3,x,x,x
COc1ccccc1CNC(=O)Nc1cccs1,2,2,-11,-1,3,x
CCc1nc2ccc(C(=O)NCCc3ccccn3)cn2c1N(C)Cc1ccc(N(C)C)cc1,3,-2,23*,x,x,4
Cc1cc(C)c2[nH]c(C(=O)Nc3ccc4c(c3)OCO4)cc2c1,12,1,18*,9,-3,0
O=C(C(=O)N1CCN(C(=O)C2CCC2)CC1)c1cccc(C(F)(F)F)c1,-1,-2,3,x,x,x
CCOC(=O)/C(=C\Nc1cccc(OCc2ccccc2)c1)NC(=O)c1ccccc1,1,-1,5,x,x,x
CCC1=NN(C(=O)c2ccccc2Br)C(O)(c2ccc(Br)cc2)C1 (configuration not stated),0,7,3,1,-3,x
C[C@@H]1CN([C@@H](C)CO)C(=O)CCCn2cc(nn2)CO[C@H]1CN(C)C(=O)NC1CCCCC1,2,6,-2,x,x,x
C=CCNC(=S)N/N=C/c1ccc(-c2ccc(OC)cc2)o1,14,3,19*,-8,3,2
O=C(OCc1ccccc1)N1Cc2ccnnc2CC1c1ccccc1-c1ccc(C(F)(F)F)cc1 (configuration not stated),-17,-5,2,x,x,x
CCCCCCCCC(=O)N/N=C/c1ccccn1,0,5,-2,-1,-1,x
CC(=O)c1cc(-c2ccccc2)n(CC(=O)NCc2ccc(Cl)cc2)c1C,2,x,7,x,x,x
CCCn1cnnc1CNC(=O)[C@@H](Cc1ccccc1)NC(=O)[C@H]1O[C@@H](n2ccc(=O)[nH]c2=O)[C@H](O)[C@@H]1O,6,5,30*,x,x,35*
O=C(O)c1cn(-c2ccc(F)cc2)c(=O)c2ccccc12,2,3,0,0,1,x

# Assay outcomes as filed in PubChem BioAssay.
